From ChEMBL document CHEMBL1152771, “Identification of Shc Src homology 2 domain-binding peptoid-peptide hybrids” (J Med Chem, 2009)
Active and inactive are the calls of the source. No cut-off for these calls is given here. Where a SMILES comes first, the peptide text is derived from it. [ ]: non-standard residue; d: D form. The star is where a group is joined. X2 = O=C(c1cc(N=C=S)ccc1-c1c2ccc(=O)cc-2oc2cc(O)ccc12)*; pY = N[C@@H](Cc1ccc(OP(=O)(O)O)cc1)C(=O)O; GABA = NCCCC(=O)O

Key:
[1] = target: T1, SHC-transforming protein 1 (Homo sapiens) (UniProt P29353); test: Inhibition of Shc Src homology 2 domain binding to cMet expressed in human B5/589 cells at 10 uM; type: cell-based
T1 sequence (whole entry): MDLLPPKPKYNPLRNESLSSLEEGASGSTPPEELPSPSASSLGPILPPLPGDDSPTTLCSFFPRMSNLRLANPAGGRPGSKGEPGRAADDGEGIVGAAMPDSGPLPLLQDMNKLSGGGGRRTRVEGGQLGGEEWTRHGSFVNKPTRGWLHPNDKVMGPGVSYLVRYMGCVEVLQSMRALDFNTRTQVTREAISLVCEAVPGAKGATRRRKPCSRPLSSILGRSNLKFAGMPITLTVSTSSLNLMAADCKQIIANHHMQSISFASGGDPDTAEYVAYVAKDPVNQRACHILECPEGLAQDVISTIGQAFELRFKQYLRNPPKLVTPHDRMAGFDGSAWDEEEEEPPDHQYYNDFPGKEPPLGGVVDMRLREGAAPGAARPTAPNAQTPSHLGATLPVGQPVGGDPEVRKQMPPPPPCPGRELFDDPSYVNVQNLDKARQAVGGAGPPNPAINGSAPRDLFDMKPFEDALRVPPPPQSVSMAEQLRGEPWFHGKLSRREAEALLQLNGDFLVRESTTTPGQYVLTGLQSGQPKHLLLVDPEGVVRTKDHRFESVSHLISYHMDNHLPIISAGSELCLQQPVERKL
Procedure, shortened: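 B5/589 human mammary epithelial cells serum-starved 48 h, then exposed 1 h to peptide (10 μM) or none. HGF stimulation at 50 ng/mL for 20 min, then lysis in cold detergent buffer (pH 7.4). c-Met captured with biotinylated antibody on streptavidin resin; co-precipitated Shc and recovered c-Met detected by SDS-PAGE and immunoblot with chemiluminescence.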

[2] = target: T1, SHC-transforming protein 1 (Homo sapiens); test: (§1) Binding affinity to Shc Src homology 2 domain by fluorescence anisotropy
Procedure, shortened: (§2)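 Direct binding: 5 nM N-terminal fluorescein-labelled peptide in 10 mM HEPES, 150 mM NaCl pH 7.5 with 10% (v/v) DMSO; Shc SH2 protein serially diluted from 100 μM. Excitation 485 nm, parallel and perpendicular emission at 535 nm. Kd from fitting anisotropy versus protein concentration to a single-site binding model.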

[3] = target: T2, SHC-transforming protein 1 (Homo sapiens, UniProt P29353); test: as §1; procedure, shortened: as §2
T2 sequence (P29353 whole entry): T1 sequence (whole entry)

Row | SMILES | Activity [1] | Activity [2] | further results
1 | CC(C)C[C@H](NC(=O)CNC(=O)[C@H](CCC(N)=O)NC(=O)[C@H](Cc1ccc(OP(=O)(O)O)cc1)NC(=O)[C@H](CC(C)C)NC(=O)CNC(=O)c1cc(N=C=S)ccc1-c1c2ccc(=O)cc-2oc2cc(O)ccc12)C(=O)N[C@@H](CO)C(N)=O (HELM PEPTIDE1{[O=C(c1cc(N=C=S)ccc1-c1c2ccc(=O)cc-2oc2cc(O)ccc12)[*:2]].G.L.[O=C([C@H](Cc1ccc(OP(=O)(O)O)cc1)N[*:1])[*:2]].Q.G.L.S.[am]}$$$$V2.0) | – | inactive | –
2 | CC(C)C[C@H](NC(=O)CNC(=O)[C@H](CCC(N)=O)NC(=O)[C@H](Cc1ccc(OP(=O)(O)O)cc1)NC(=O)CNC(=O)c1cc(N=C=S)ccc1-c1c2ccc(=O)cc-2oc2cc(O)ccc12)C(=O)N[C@@H](CO)C(N)=O (HELM PEPTIDE1{[O=C(c1cc(N=C=S)ccc1-c1c2ccc(=O)cc-2oc2cc(O)ccc12)[*:2]].G.[O=C([C@H](Cc1ccc(OP(=O)(O)O)cc1)N[*:1])[*:2]].Q.G.L.S.[am]}$$$$V2.0) | – | inactive | –
3 | CC(C)C[C@H](NC(=O)CNC(=O)[C@H](CCC(N)=O)NC(=O)[C@H](Cc1ccc(OP(=O)(O)O)cc1)NC(=O)CCCNC(=O)c1cc(N=C=S)ccc1-c1c2ccc(=O)cc-2oc2cc(O)ccc12)C(=O)N[C@@H](CO)C(N)=O ({X2-GABA}-[pY]QGLS-NH2) | – | – | Kd [3]: 7.2 µM

Continued, in another order:

Row | Activity [1] | SMILES | Activity [2] | further results
4 | Active | CC(=O)N[C@@H](CCCNC(=N)N)C(=O)N[C@@H](CCCNC(=N)N)C(=O)N[C@@H](CCCNC(=N)N)C(=O)N[C@@H](CCCNC(=N)N)C(=O)N[C@@H](CCCNC(=N)N)C(=O)N[C@@H](CCCNC(=N)N)C(=O)N[C@@H](CCCNC(=N)N)C(=O)N[C@@H](CCCNC(=N)N)C(=O)NCCOCCOCCOCCNC(=O)[C@H](CO)NC(=O)[C@H](CC(C)C)NC(=O)CNC(=O)[C@H](CCC(N)=O)NC(=O)[C@H](Cc1ccc(OP(=O)(O)O)cc1)NC(=O)CCCCNC(=O)c1cc(N=C=S)ccc1-c1c2ccc(=O)cc-2oc2cc(O)ccc12 | – | –
5 | Active | CC[C@H](C)[C@H](NC(=O)[C@H](CCCCN)NC(=O)[C@@H](NC(=O)[C@H](CCC(N)=O)NC(=O)[C@H](CCCNC(=N)N)NC(C)=O)[C@@H](C)CC)C(=O)N[C@@H](Cc1c[nH]c2ccccc12)C(=O)N[C@@H](Cc1ccccc1)C(=O)N[C@@H](CCC(N)=O)C(=O)N[C@@H](CC(N)=O)C(=O)N[C@@H](CCCNC(=N)N)C(=O)N[C@@H](CCCNC(=N)N)C(=O)N[C@@H](CCSC)C(=O)N[C@@H](CCCCN)C(=O)N[C@@H](Cc1c[nH]c2ccccc12)C(=O)N[C@@H](CCCCN)C(=O)N[C@@H](CCCCN)C(=O)NCCOCCOCCOCCNC(=O)[C@H](CO)NC(=O)[C@H](CC(C)C)NC(=O)CNC(=O)[C@H](CCC(N)=O)NC(=O)[C@H](Cc1ccc(OP(=O)(O)O)cc1)NC(=O)CCCCNC(=O)c1cc(N=C=S)ccc1-c1c2ccc(=O)cc-2oc2cc(O)ccc12 | – | –
